How the values were obtained:
Assay type in all cases: ADME, organism-based
[1] = AUC in rat at 0.5 mg/kg, iv; parameters: dose 0.5 mg/kg, route intravenous; settings: plasma
Procedure, shortened: (§1)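 Rats given 0.5 mg/kg iv and 10 mg/kg po. The iv plasma values are the mean from three rats; the po plasma values come from a single rat.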

[2] = AUC in rat at 10 mg/kg, po; parameters: dose 10 mg/kg, route oral; settings: plasma; procedure, shortened: as §1
[3] = Oral bioavailability in rat at 10 mg/kg; settings: in vivo; procedure, shortened: as §1

AUC [1] [ng·h/mL]	AUC [2] [ng·h/mL]	bioavailability [3] [%]	Compound
161	141	4.4	O=C(Nc1cc2cc[nH]c(=O)c2cc1Cl)C1CCNCC1
127	1780	70	CN1CCC(C(=O)Nc2cc3cc[nH]c(=O)c3cc2Cl)CC1
119	338	20	N[C@H]1CC[C@@H](C(=O)Nc2cc3cc[nH]c(=O)c3cc2Cl)CC1

Reference: ChEMBL document CHEMBL1221307, “Substituted 2H-isoquinolin-1-ones as potent Rho-kinase inhibitors: part 2, optimization for blood pressure reduction in spontaneously hypertensive rats” (Bioorg Med Chem Lett, 2010)
